From ChEMBL document CHEMBL4828711, “Development of a selective matrix metalloproteinase 13 (MMP-13) inhibitor for the treatment of Osteoarthritis” (Eur J Med Chem, 2021)
Blank lines part the entries; values can stand above or below the compound they belong to. Active and inactive are the calls of the source. No cut-off for these calls is given here.

How the values were obtained:
Collagenase 3 [1] = biological target: T1, Collagenase 3 (Homo sapiens, UniProt P45452); assay: Inhibition of MMP13 (unknown origin)
How it was run: (§1)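 FRET assay with the catalytic domain of recombinant human MMP and a 5-FAM/QXL520 peptide substrate. Buffer was HEPES pH 7.5 with CaCl2, 0.01% Brij-35, 0.1 mg/ml BSA and 5% DMSO. Enzyme and compound were preincubated 10 min, then substrate was added. Fluorescence (ex 490/em 520 nm) was read every 5 min for 2 h at room temperature, and the initial linear slope was used. Curves had 12 doses, 3-fold dilutions from 100 μM, run in duplicate and averaged.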

Rattus norvegicus [2] = assay: Chondro-protective activity in MIA-induced Sprague-Dawley rat osteoarthritis model assessed as reduction of bone resorption in lateral femoral condyle at 0.06 mg, ia administered once per week for 3 weeks starting from 5 days post MIA treatment and measured after 26 days post MIA injection; format: functional; parameters: scale not given: the % may be the effect or the level left
How it was run: (§2)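 Male Sprague-Dawley rats (175–200 g) received 2 mg MIA in 40 μl into the right knee. Saline suspensions were given intra-articularly on days 5, 12 and 19, with 8 rats per group and 5 naive rats. Right knees were taken on day 26, then formalin-fixed, decalcified, paraffin-sectioned and toluidine blue-stained. A veterinary pathologist scored cell loss (area without viable chondrocytes), proteoglycan loss (staining intensity), bone resorption and osteophytes. Statistics were ANOVA or Kruskal-Wallis with post-tests versus vehicle.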

Rattus norvegicus [3] = assay: Chondro-protective activity in MIA-induced Sprague-Dawley rat osteoarthritis model assessed as reduction of cell loss at 0.06 mg, ia administered once per week for 3 weeks starting from 5 days post MIA treatment and measured after 26 days post MIA injection; format: functional, organism-based; how it was run: as §2
Rattus norvegicus [4] = assay: Chondro-protective activity in MIA-induced Sprague-Dawley rat osteoarthritis model assessed as reduction of bone resorption in tibia at 0.06 mg, ia administered once per week for 3 weeks starting from 5 days post MIA treatment and measured after 26 days post MIA injection; format: functional; parameters: scale not given: the % may be the effect or the level left; how it was run: as §2
Rattus norvegicus [5] = assay: Chondro-protective activity in MIA-induced Sprague-Dawley rat osteoarthritis model assessed as reduction of bone resorption in medial femoral condyle at 0.06 mg, ia administered once per week for 3 weeks starting from 5 days post MIA treatment and measured after 26 days post MIA injection; format: functional; parameters: scale not given: the % may be the effect or the level left; how it was run: as §2
Rattus norvegicus [6] = assay: Chondro-protective activity in MIA-induced Sprague-Dawley rat osteoarthritis model assessed as reduction of osteophyte score at 0.06 mg, ia administered once per week for 3 weeks starting from 5 days post MIA treatment and measured after 26 days post MIA injection; format: functional; parameters: scale not given: the % may be the effect or the level left; how it was run: as §2
[7] = Stability in rat liver microsomes assessed as parent compound remaining at 1 uM measured after 60 mins in presence of NADPH by LC-MS/MS analysis; format: ADME, Microsome; details: read-out: Stability
How it was run: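 Compound at 1 μM was incubated with 0.3 mg/ml rat liver microsomes in 100 mM potassium phosphate pH 7.4 with 2 mM NADPH and 3 mM MgCl2, in duplicate at 37 °C for 60 min. A control without NADPH was run alongside. Samples at 0 and 60 min were quenched in cold acidified acetonitrile with internal standards, and percent parent remaining was measured by LC-MS/MS.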

[8] = Stability in rat liver microsomes; format: ADME, Microsome
How it was run: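 Rat liver microsomes at 0.3 mg/ml protein with 1 μM compound, in 100 mM potassium phosphate pH 7.4, 2 mM NADPH, 3 mM MgCl2. Incubated in duplicate for 60 min at 37 °C with shaking, with a duplicate NADPH-free control. Sampled at T=0 and 60 min into cold acidified acetonitrile with internal standards. Percent parent remaining measured by LC-MS/MS (ESI, MRM).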

Neutrophil collagenase = Neutrophil collagenase (Homo sapiens, UniProt P22894); assay: Inhibition of recombinant human MMP8 using QXL520-gamma-Abu-Pro-Cha-Abu-Smc-His-Ala-Dab(5-FAM)-Ala-Lys-NH2 as substrate measured every 5 mins for 2 hrs by FRET assay; how it was run: as §1
Interstitial collagenase = biological target: T2, Interstitial collagenase (Homo sapiens, UniProt P03956); assay: Inhibition of recombinant human MMP1 using QXL520-gamma-Abu-Pro-Cha-Abu-Smc-His-Ala-Dab(5-FAM)-Ala-Lys-NH2 as substrate measured every 5 mins for 2 hrs by FRET assay; how it was run: as §1
T2 sequence (P03956 whole entry): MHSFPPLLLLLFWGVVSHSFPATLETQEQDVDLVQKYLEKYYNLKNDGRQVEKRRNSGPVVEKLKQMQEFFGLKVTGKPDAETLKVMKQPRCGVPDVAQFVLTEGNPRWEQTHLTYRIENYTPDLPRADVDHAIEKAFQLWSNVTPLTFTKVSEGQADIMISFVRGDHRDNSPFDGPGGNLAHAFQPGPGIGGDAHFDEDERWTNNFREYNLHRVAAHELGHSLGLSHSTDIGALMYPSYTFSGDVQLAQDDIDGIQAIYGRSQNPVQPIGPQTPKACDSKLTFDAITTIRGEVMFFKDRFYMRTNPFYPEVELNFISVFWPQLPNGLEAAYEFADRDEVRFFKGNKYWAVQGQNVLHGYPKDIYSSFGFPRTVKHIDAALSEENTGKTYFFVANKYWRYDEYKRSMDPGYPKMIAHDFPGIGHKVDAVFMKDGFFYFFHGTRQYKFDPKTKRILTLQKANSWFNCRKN

Rattus norvegicus [9] = assay: Chondro-protective activity in MIA-induced Sprague-Dawley rat osteoarthritis model assessed as reduction in proteoglycan loss on LTP at 1 mg, ia administered once per week for 3 weeks starting from 5 days post MIA treatment and measured after 26 days post MIA injection; format: functional; parameters: scale not given: the % may be the effect or the level left; how it was run: as §2
[10] = biological target: Matrix metalloproteinase-9 (Homo sapiens, UniProt P14780); assay: Inhibition of recombinant human MMP9 using QXL520-gamma-Abu-Pro-Cha-Abu-Smc-His-Ala-Dab(5-FAM)-Ala-Lys-NH2 as substrate measured every 5 mins for 2 hrs by FRET assay; how it was run: as §1
Rattus norvegicus [11] = assay: Chondro-protective activity in MIA-induced Sprague-Dawley rat osteoarthritis model assessed as reduction in proteoglycan loss on LFC at 1 mg, ia administered once per week for 3 weeks starting from 5 days post MIA treatment and measured after 26 days post MIA injection; format: functional; parameters: scale not given: the % may be the effect or the level left; how it was run: as §2
[12] = biological target: 72 kDa type IV collagenase (Homo sapiens, UniProt P08253); assay: Inhibition of recombinant human MMP2 using QXL520-gamma-Abu-Pro-Cha-Abu-Smc-His-Ala-Dab(5-FAM)-Ala-Lys-NH2 as substrate measured every 5 mins for 2 hrs by FRET assay; how it was run: as §1
Rattus norvegicus [13] = assay: Chondro-protective activity in MIA-induced Sprague-Dawley rat osteoarthritis model assessed as reduction in proteoglycan loss on MTP at 1 mg, ia administered once per week for 3 weeks starting from 5 days post MIA treatment and measured after 26 days post MIA injection; format: functional; parameters: scale not given: the % may be the effect or the level left; how it was run: as §2
Stromelysin-1 = Stromelysin-1 (Homo sapiens, UniProt P08254); assay: Inhibition of recombinant human MMP3 using QXL520-gamma-Abu-Pro-Cha-Abu-Smc-His-Ala-Dab(5-FAM)-Ala-Lys-NH2 as substrate measured every 5 mins for 2 hrs by FRET assay; how it was run: as §1
Collagenase 3 [14] = biological target: T1, Collagenase 3; assay: Inhibition of recombinant human MMP13 using QXL520-gamma-Abu-Pro-Cha-Abu-Smc-His-Ala-Dab(5-FAM)-Ala-Lys-NH2 as substrate measured every 5 mins for 2 hrs by FRET assay
How it was run: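 Catalytic domain of human recombinant MMP-13. Buffer: HEPES pH 7.5, CaCl2, 0.01% Brij-35, 0.1 mg/ml BSA and 5% DMSO. Compound was preincubated with enzyme for 10 min before substrate addition. Fluorescence (ex 490, em 520 nm) was read at room temperature. IC50 came from initial linear slopes over 12 doses, 3-fold dilutions from 100 μM, in duplicate, reported as the mean.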

Matrilysin = biological target: T3, Matrilysin (Homo sapiens, UniProt P09237); assay: Inhibition of recombinant human MMP7 using QXL520-gamma-Abu-Pro-Cha-Abu-Smc-His-Ala-Dab(5-FAM)-Ala-Lys-NH2 as substrate measured every 5 mins for 2 hrs by FRET assay; how it was run: as §1
T3 sequence (P09237 whole entry): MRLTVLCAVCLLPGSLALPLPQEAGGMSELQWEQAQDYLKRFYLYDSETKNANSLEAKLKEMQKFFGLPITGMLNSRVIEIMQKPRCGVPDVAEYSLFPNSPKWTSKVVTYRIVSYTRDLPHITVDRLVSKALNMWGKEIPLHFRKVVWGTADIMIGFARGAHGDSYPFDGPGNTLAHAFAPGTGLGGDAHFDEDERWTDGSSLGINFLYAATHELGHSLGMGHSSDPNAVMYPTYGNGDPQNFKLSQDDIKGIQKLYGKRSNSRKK

Rattus norvegicus [15] = assay: Chondro-protective activity in MIA-induced Sprague-Dawley rat osteoarthritis model assessed as reduction in cell loss on lateral tibial plateau at 1 mg, ia administered once per week for 3 weeks starting from 5 days post MIA treatment and measured after 26 days post MIA injection; format: functional; parameters: scale not given: the % may be the effect or the level left; how it was run: as §2
[16] = biological target: Macrophage metalloelastase (Homo sapiens, UniProt P39900); assay: Inhibition of recombinant human MMP12 using QXL520-gamma-Abu-Pro-Cha-Abu-Smc-His-Ala-Dab(5-FAM)-Ala-Lys-NH2 as substrate measured every 5 mins for 2 hrs by FRET assay; how it was run: as §1
[17] = biological target: Matrix metalloproteinase-14 (Homo sapiens, UniProt P50281); assay: Inhibition of recombinant human MMP14 using QXL520-gamma-Abu-Pro-Cha-Abu-Smc-His-Ala-Dab(5-FAM)-Ala-Lys-NH2 as substrate measured every 5 mins for 2 hrs by FRET assay; how it was run: as §1
Stromelysin-2 = Stromelysin-2 (Homo sapiens, UniProt P09238); assay: Inhibition of recombinant human MMP10 using QXL520-gamma-Abu-Pro-Cha-Abu-Smc-His-Ala-Dab(5-FAM)-Ala-Lys-NH2 as substrate measured every 5 mins for 2 hrs by FRET assay
Chain of Stromelysin-2 (P09238 whole entry): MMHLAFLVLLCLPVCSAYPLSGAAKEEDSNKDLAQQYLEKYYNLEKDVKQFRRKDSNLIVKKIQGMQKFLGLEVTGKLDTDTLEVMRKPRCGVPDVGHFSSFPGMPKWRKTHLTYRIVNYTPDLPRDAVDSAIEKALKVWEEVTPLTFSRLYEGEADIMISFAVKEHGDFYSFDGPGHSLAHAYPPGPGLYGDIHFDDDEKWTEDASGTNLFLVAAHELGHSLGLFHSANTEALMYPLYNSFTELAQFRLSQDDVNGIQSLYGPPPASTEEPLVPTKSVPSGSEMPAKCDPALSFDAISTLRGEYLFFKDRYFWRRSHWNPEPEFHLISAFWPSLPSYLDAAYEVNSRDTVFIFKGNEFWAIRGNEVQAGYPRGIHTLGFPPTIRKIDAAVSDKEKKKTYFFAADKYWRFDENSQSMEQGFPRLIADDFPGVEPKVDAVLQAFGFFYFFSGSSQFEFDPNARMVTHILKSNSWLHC

Chain of Macrophage metalloelastase (P39900 whole entry): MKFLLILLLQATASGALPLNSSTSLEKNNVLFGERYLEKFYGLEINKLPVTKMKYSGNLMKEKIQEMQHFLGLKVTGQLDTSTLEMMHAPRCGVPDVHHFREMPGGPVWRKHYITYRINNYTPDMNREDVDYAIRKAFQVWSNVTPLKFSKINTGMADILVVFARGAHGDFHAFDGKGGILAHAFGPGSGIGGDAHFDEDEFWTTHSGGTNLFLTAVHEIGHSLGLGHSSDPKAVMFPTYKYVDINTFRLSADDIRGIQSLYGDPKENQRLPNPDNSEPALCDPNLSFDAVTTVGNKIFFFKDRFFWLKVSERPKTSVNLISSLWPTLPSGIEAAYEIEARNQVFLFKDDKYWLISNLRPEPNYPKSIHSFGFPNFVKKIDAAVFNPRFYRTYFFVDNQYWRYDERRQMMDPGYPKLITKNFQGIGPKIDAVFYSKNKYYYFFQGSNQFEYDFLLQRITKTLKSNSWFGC
Chain of Stromelysin-1 (P08254 whole entry): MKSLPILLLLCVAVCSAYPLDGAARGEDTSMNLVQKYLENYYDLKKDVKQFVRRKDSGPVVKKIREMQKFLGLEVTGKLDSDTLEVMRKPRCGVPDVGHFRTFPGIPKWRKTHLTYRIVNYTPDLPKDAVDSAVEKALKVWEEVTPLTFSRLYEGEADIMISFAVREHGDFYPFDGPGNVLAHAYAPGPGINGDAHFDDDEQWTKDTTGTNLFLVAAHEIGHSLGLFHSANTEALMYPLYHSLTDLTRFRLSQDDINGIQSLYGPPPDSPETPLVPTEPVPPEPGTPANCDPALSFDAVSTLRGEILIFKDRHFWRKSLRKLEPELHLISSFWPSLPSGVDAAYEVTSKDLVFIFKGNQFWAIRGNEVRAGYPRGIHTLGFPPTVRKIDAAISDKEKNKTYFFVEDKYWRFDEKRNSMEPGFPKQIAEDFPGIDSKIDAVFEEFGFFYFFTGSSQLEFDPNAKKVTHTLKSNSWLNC
Chain of Matrix metalloproteinase-9 (P14780 whole entry): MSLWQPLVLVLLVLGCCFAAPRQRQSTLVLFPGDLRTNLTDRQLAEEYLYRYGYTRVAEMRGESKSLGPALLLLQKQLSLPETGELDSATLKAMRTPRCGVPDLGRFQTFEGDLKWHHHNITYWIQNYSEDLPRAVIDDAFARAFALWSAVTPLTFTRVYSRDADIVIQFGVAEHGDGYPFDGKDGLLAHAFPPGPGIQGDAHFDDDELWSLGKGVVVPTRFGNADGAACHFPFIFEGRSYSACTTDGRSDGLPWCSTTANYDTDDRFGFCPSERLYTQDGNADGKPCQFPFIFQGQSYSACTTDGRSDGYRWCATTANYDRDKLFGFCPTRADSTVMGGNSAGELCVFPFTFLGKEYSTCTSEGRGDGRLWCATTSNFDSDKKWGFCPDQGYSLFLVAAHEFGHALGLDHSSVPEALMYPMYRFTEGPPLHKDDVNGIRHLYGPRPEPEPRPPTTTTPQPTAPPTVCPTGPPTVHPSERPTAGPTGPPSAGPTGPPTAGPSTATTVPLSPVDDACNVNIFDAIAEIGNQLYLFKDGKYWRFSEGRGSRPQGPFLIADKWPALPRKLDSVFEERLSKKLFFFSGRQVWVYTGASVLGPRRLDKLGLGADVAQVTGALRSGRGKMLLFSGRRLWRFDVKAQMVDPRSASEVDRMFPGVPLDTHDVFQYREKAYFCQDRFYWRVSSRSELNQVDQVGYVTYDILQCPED
Chain of Neutrophil collagenase (P22894 whole entry): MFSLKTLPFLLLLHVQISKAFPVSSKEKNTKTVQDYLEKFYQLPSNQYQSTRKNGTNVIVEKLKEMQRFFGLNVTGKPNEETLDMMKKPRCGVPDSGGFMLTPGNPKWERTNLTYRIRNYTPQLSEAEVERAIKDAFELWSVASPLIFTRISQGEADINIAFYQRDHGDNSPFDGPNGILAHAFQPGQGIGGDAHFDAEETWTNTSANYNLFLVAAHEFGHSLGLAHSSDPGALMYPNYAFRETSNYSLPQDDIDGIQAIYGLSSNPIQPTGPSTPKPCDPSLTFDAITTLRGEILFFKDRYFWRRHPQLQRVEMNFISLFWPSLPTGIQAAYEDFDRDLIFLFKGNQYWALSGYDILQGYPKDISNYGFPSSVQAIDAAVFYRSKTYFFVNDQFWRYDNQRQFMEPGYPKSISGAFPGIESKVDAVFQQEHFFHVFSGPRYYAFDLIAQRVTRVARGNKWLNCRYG
Chain of 72 kDa type IV collagenase (P08253 whole entry): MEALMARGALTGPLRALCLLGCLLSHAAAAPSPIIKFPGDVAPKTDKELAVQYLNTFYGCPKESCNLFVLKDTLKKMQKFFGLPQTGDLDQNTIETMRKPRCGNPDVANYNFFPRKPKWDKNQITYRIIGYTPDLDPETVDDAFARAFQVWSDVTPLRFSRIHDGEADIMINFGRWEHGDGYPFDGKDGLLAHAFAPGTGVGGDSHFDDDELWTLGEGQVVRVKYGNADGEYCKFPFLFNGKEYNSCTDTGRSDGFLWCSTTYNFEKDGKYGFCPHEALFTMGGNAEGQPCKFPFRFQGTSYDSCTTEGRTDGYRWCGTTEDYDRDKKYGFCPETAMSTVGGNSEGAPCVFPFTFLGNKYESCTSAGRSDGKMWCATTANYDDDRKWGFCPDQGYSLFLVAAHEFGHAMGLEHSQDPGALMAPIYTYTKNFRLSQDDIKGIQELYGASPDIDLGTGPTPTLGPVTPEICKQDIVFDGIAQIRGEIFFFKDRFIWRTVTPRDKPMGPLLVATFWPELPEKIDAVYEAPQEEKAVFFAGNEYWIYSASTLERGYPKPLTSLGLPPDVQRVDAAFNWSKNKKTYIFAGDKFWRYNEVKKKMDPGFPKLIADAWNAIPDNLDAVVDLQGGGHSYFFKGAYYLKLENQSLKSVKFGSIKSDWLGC

Structure (SMILES): C[C@H](NC(=O)c1cc(C(=O)NCc2ccc(-c3nnn[nH]3)cc2)ncn1)c1ccccc1
IC50 (Collagenase 3 [1]): < 0.01 µM

Structure (SMILES): C[C@]12C=CC(=O)C=C1CC[C@H]1[C@@H]3C[C@@H](O)[C@](O)(C(=O)CO)[C@@]3(C)C[C@H](O)[C@@]12F [TRIAMCINOLONE]
Activity (Rattus norvegicus [2]): 49%
Activity (Rattus norvegicus [3]): inactive
Activity (Rattus norvegicus [4]): 34%
Activity (Rattus norvegicus [5]): 49%
Activity (Rattus norvegicus [6]): 40%

Structure (SMILES): C[C@@H](NC(=O)c1cc(C(=O)NCc2ccc(-c3nnn[nH]3)cc2)ncn1)c1ccccc1
IC50 (Collagenase 3 [1]): > 0.1 µM

The next lines start with results.

remaining at 1 h, 1 µM [7]: 90%
Structure (SMILES): Cc1cc(CNC(=O)c2cc(C(=O)NCc3ccc(C(=O)O)cc3)ncn2)ccc1F

Stability [8]: 0.6%
Structure (SMILES): Cc1cc(CNC(=O)c2cc(C(=O)NCc3ccc(F)c(C)c3)ncn2)ccc1F

remaining at 1 h, 1 µM [7]: 99%
IC50 (Neutrophil collagenase): 98 µM
IC50 (Interstitial collagenase): > 100 µM
IC50 [10]: 74 µM
IC50 [12]: > 100 µM
IC50 (Stromelysin-1): > 100 µM
IC50 (Collagenase 3 [14]): 0.0048 µM
IC50 (Matrilysin): > 100 µM
IC50 [16]: > 100 µM
IC50 [17]: > 100 µM
IC50 (Stromelysin-2): 1 µM
Structure (SMILES): [2H]C([2H])(NC(=O)c1cc(C(=O)NCc2ccc(F)c(C)c2)ncn1)c1ccc(C(=O)O)cc1
Activity (Rattus norvegicus [9]): 15%
Activity (Rattus norvegicus [11]): 15%
Activity (Rattus norvegicus [13]): 15%
Activity (Rattus norvegicus [15]): 8%
